In ChEMBL document CHEMBL4118097, “Selective Inhibitors of Dual Leucine Zipper Kinase (DLK, MAP3K12) with Activity in a Model of Alzheimer's Disease” (J Med Chem, 2017):
Calls of active or inactive are those of the source. The rule behind the calls is not given here.

Legend:
[1] = target: Phosphatidylinositol 4,5-bisphosphate 3-kinase catalytic subunit gamma isoform (Homo sapiens) (UniProt P48736); assay: Inhibition of recombinant full length His-tagged human PI3KG at 1 uM by FRET assay relative to control
Chain of Phosphatidylinositol 4,5-bisphosphate 3-kinase catalytic subunit gamma isoform (Homo sapiens) (P48736 whole entry, looked up, canonical isoform): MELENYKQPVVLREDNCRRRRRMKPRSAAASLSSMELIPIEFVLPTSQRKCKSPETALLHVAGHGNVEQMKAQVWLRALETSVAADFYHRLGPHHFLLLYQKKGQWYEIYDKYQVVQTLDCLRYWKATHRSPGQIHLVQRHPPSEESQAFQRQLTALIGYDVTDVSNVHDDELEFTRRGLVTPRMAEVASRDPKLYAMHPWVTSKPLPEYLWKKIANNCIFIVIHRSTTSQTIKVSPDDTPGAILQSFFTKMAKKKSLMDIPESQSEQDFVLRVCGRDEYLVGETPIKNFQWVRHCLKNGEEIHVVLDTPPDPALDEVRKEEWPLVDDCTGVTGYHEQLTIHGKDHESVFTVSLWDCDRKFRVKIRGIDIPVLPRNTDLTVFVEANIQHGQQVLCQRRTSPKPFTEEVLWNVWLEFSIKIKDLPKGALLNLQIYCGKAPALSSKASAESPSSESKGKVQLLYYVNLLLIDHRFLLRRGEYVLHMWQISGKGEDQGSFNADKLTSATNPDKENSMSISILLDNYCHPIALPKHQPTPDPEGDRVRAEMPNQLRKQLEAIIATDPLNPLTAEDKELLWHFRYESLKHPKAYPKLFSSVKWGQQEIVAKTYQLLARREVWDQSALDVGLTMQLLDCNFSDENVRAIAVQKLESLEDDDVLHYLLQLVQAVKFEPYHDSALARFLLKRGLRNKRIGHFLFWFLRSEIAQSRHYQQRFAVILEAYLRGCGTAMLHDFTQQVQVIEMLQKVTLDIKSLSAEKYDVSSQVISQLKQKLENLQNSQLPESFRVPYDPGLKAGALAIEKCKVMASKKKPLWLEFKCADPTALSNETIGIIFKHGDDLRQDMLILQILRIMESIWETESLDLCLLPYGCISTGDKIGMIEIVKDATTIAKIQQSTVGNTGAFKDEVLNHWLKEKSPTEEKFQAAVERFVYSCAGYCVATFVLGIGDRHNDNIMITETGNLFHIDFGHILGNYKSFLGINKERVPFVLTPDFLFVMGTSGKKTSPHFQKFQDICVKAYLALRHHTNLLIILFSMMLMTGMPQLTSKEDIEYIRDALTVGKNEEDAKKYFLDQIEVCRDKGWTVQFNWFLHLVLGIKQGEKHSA

[2] = target: Casein kinase I isoform gamma-2 (Homo sapiens) (UniProt P78368); assay: Inhibition of CK1gamma2 (unknown origin) at 1 uM by FRET assay relative to control
Chain of Casein kinase I isoform gamma-2 (Homo sapiens) (P78368 whole entry, looked up, canonical isoform): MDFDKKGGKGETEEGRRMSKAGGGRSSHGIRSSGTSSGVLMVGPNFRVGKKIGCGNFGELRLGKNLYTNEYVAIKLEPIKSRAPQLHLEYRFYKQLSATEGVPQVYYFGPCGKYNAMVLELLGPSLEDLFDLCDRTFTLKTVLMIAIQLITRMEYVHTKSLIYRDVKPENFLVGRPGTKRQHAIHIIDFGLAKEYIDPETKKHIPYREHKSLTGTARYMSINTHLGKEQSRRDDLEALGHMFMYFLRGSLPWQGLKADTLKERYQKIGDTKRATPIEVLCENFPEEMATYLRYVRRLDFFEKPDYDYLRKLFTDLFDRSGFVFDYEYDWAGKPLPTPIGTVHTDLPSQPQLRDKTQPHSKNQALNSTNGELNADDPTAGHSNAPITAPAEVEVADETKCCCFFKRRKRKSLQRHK

[3] = target: Serine/threonine-protein kinase PAK 1 (Homo sapiens) (UniProt Q13153); assay: Inhibition of recombinant full length GST-tagged human PAK1 expressed in baculovirus expression system at 1 uM by FRET assay relative to control
Chain of Serine/threonine-protein kinase PAK 1 (Homo sapiens) (Q13153 whole entry): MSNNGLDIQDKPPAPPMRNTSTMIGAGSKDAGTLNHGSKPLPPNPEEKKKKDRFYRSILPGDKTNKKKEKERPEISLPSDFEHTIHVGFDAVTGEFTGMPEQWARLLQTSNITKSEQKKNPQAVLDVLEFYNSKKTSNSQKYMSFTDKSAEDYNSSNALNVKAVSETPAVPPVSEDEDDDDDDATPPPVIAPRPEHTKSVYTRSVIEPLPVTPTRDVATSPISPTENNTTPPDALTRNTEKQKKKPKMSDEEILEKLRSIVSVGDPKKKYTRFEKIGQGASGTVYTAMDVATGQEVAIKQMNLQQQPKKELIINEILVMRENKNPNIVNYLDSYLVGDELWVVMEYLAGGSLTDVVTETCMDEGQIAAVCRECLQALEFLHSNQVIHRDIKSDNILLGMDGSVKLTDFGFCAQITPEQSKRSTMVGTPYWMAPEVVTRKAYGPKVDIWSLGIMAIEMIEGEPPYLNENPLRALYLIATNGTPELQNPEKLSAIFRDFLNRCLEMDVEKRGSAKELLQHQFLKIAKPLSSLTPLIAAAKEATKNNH

[4] = target: Calcium/calmodulin-dependent protein kinase type IV (Homo sapiens) (UniProt Q16566); assay: Inhibition of recombinant full length GST-tagged human CamK4 expressed in Escherichia coli at 1 uM by FRET assay relative to control
Chain of Calcium/calmodulin-dependent protein kinase type IV (Homo sapiens) (Q16566 whole entry): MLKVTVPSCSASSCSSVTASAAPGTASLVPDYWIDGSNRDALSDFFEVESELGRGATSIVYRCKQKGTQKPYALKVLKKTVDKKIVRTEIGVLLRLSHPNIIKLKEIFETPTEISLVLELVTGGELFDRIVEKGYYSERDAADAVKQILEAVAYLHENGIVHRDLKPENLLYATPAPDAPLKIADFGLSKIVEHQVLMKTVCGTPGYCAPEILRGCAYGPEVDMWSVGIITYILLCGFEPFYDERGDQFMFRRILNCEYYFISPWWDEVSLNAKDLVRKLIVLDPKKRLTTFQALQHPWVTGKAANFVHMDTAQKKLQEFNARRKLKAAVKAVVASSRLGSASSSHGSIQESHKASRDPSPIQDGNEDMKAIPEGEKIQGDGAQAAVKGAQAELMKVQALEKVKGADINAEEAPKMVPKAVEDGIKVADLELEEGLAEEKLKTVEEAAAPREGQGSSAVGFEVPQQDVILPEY

Myotonin-protein kinase = Myotonin-protein kinase (Homo sapiens, UniProt Q09013); assay: Inhibition of full length recombinant human DMPK expressed in baculovirus expression system by FRET assay
Chain of Myotonin-protein kinase (Q09013 whole entry): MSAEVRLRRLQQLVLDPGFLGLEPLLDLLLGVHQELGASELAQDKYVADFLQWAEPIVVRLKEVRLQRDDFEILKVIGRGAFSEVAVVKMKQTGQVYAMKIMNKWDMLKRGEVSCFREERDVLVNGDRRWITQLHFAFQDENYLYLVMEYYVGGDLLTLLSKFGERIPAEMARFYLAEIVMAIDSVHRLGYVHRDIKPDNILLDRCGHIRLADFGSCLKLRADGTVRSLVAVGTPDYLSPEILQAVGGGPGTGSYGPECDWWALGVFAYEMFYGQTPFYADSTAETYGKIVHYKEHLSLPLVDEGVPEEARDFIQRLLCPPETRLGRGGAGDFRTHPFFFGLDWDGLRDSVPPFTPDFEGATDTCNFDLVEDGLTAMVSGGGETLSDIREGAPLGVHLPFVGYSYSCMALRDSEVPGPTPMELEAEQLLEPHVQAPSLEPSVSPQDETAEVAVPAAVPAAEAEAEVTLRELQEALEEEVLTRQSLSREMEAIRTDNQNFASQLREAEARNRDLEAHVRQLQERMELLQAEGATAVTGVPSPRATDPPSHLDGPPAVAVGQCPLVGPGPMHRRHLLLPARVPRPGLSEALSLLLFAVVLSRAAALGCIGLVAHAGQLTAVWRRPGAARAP

[5] = target: T1, Mitogen-activated protein kinase kinase kinase 12 (Homo sapiens, UniProt Q12852); assay: Inhibition of doxycycline inducible human DLK transfected in HEK293 cells assessed as JNK phosphorylation after […] by Hoechst-33342 staining-based assay; assay type: cell-based
T1 sequence (Q12852 whole entry): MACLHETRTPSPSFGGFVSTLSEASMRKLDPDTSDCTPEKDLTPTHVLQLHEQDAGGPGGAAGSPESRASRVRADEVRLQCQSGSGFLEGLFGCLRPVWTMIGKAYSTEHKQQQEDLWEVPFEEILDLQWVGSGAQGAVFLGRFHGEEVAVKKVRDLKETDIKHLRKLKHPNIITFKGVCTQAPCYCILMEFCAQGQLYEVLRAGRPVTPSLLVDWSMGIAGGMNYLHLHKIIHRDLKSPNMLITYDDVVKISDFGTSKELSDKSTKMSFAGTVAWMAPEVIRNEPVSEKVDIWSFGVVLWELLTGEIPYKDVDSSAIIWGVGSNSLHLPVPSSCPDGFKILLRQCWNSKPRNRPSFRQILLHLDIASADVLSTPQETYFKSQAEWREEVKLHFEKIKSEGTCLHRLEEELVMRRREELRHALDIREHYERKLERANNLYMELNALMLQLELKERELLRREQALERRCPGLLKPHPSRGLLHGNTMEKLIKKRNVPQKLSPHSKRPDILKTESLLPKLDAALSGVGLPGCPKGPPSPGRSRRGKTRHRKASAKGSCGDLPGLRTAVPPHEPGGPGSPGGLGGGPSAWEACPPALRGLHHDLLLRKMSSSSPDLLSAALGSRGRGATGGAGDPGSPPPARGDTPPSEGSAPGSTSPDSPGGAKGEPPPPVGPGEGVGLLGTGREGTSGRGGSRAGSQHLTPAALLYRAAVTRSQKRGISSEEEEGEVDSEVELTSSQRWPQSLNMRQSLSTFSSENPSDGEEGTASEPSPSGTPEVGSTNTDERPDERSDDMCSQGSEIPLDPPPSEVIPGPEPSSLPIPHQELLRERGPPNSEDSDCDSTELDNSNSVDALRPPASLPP

[6] = target: Macrophage colony-stimulating factor 1 receptor (Homo sapiens, UniProt P07333); assay: Inhibition of recombinant His-tagged human CSF1R cytoplasmic domain (538 to 910 residues) expressed in baculovirus expression system by FRET assay
[7] = target: Tyrosine-protein kinase receptor UFO (Homo sapiens, UniProt P30530); assay: Inhibition of recombinant His-tagged human AXL (473 to end residues) cytoplasmic domain expressed in insect cells by FRET assay
Ephrin type-A receptor 7 = Ephrin type-A receptor 7 (Homo sapiens, UniProt Q15375); assay: Inhibition of recombinant GST-tagged human EphA7 cytoplasmic domain expressed in baculovirus expression system by FRET assay
[8] = target: Serine/threonine-protein kinase PAK 4 (Homo sapiens, UniProt O96013); assay: Inhibition of recombinant GST-tagged human PAK4 catalytic domain expressed in baculovirus expression system by FRET assay
Chain of Serine/threonine-protein kinase PAK 4 (O96013 whole entry, the tested form may be a part): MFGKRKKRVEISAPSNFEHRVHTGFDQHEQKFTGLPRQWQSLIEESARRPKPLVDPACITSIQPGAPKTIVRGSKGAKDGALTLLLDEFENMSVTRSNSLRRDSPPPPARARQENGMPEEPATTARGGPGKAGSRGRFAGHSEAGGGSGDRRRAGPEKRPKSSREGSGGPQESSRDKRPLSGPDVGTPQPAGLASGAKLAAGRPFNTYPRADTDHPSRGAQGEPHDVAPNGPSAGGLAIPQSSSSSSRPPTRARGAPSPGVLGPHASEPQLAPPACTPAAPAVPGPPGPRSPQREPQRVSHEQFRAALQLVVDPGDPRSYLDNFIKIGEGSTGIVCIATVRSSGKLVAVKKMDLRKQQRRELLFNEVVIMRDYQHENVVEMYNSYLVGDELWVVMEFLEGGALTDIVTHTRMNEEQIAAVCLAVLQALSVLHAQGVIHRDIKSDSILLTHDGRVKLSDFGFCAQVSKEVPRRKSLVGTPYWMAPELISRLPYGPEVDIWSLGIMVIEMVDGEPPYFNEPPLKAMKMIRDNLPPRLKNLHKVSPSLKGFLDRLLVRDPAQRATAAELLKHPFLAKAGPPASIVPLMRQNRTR

[9] = target: Serine/threonine-protein kinase 26 (Homo sapiens) (UniProt Q9P289); assay: Inhibition of recombinant GST-tagged human MST4 expressed in baculovirus at 1 uM by FRET assay relative to control
Chain of Serine/threonine-protein kinase 26 (Homo sapiens) (Q9P289 2-416 limits assumed): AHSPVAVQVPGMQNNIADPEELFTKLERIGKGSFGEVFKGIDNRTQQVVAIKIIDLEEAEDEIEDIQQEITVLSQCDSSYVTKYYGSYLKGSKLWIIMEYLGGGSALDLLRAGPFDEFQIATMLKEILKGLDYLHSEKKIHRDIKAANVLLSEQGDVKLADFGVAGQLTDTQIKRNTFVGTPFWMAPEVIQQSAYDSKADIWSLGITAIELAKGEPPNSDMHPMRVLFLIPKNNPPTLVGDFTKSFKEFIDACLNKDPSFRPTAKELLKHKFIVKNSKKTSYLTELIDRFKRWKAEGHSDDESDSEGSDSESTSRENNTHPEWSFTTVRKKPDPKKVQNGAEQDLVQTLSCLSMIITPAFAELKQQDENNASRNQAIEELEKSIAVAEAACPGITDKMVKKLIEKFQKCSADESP

[10] = target: T1, Mitogen-activated protein kinase kinase kinase 12; assay: Inhibition of doxycycline inducible human DLK transfected in HEK293 cells assessed as JNK phosphorylation after […] in presence of 10% bovine serum by Hoechst-33342 staining-based assay; assay type: cell-based
[11] = target: Calcium/calmodulin-dependent protein kinase type 1 (Homo sapiens) (UniProt Q14012); assay: Inhibition of recombinant full length His-tagged human CaMK1 expressed in baculovirus expression system at 1 uM by FRET assay relative to control
Mus musculus [12] = assay: In-vivo inhibition of DLK in PS2APP mouse model assessed as reduction in phosphorylated c-jun level in cortical lysate at 15 mg/kg, po administered as single dose after 6 hrs by Western blot analysis; assay type: functional, organism-based
Mus musculus [13] = assay: In-vivo inhibition of DLK in PS2APP mouse model assessed as reduction in phosphorylated c-jun level in cortical lysate at 50 mg/kg, po administered as single dose after 6 hrs by Western blot analysis; assay type: functional, organism-based
Mus musculus [14] = assay: Down regulation of phosphorylated JNK level in cortical lysate of PS2APP mouse model at 15 to 50 mg/kg, po administered as single dose after 6 hrs by Western blot analysis; assay type: functional, organism-based
[15] = target: Serine/threonine-protein kinase Nek9 (Homo sapiens) (UniProt Q8TD19); assay: Inhibition of recombinant full length GST-tagged human NEK9 catalytic domain expressed in baculovirus expression system at 1 uM by FRET assay relative to control
[16] = target: Protein kinase C zeta type (Homo sapiens) (UniProt Q05513); assay: Inhibition of PKCzeta (unknown origin) at 1 uM by FRET assay relative to control
Mus musculus [17] = assay: In-vivo inhibition of DLK in PS2APP mouse model assessed as reduction in phosphorylated c-jun level in cortical lysate at 15 mg/kg, po administered as single dose after 6 hrs by Western blot analysis relative to control; assay type: functional
Method in brief: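 Homozygous PS2APP mice aged 9–10 months got one oral dose of 15 mg/kg as an MCT suspension, or vehicle; n = 7–8 per group. At 6 h: terminal plasma by cardiac puncture under deep anaesthesia, then PBS perfusion. Left cortex frozen at −80 °C and homogenised in 10 volumes RIPA. p-c-Jun read by Western blot with a GAPDH control, compared with vehicle (Dunnett's test).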

[18] = target: Serine/threonine-protein kinase 16 (Homo sapiens, UniProt O75716); assay: Inhibition of recombinant full length His-tagged human STK16 expressed in baculovirus expression system by FRET assay
Chain of Serine/threonine-protein kinase 16 (O75716 whole entry): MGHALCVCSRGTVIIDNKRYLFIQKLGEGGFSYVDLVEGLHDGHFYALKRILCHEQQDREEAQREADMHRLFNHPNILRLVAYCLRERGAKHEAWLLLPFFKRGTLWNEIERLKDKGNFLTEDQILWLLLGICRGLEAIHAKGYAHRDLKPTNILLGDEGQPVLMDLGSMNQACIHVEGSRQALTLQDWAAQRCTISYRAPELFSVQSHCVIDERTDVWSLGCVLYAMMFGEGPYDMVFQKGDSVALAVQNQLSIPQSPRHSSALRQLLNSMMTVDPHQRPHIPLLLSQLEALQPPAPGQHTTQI

[19] = target: Death-associated protein kinase 3 (Homo sapiens) (UniProt O43293); assay: Inhibition of recombinant full length GST-tagged human ZIPK expressed in baculovirus expression system at 1 uM by FRET assay relative to control
Chain of Death-associated protein kinase 3 (Homo sapiens) (O43293 whole entry, looked up): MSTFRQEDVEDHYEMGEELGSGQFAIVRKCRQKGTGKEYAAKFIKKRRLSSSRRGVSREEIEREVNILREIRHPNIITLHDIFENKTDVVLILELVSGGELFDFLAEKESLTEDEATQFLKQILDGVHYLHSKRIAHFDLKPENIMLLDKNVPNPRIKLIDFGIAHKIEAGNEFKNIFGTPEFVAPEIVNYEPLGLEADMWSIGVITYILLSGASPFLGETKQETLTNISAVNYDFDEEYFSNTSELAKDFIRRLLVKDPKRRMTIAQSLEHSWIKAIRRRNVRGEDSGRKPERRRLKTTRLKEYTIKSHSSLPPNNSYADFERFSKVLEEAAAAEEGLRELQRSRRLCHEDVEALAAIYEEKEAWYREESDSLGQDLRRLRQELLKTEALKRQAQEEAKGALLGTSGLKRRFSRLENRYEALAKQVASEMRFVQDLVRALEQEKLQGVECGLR

Mus musculus [20] = assay: Down regulation of phosphorylated MKK4 level in cortical lysate of PS2APP mouse model at 15 to 50 mg/kg, po administered as single dose after 6 hrs by Western blot analysis; assay type: functional, organism-based

Nc1ncc(-c2cc([C@H]3[C@@H]4CN(C5COC5)C[C@@H]43)n(CC3CC3)n2)cc1C(F)(F)F
inhibition [1]: 12.4% | inhibition [2]: 7.1% | inhibition [3]: 0.7% | inhibition [4]: 12.4% | IC50 (Myotonin-protein kinase): 1380 nM | IC50 [5]: 144 nM | IC50 [6]: 1220 nM | IC50 [7]: 448 nM | IC50 (Ephrin type-A receptor 7): 665 nM

CC(C)n1nc(-c2cnc(N)c(OC(F)(F)F)c2)cc1[C@H]1[C@@H]2CN(C3COC3)C[C@@H]21
IC50 [8]: 673 nM | inhibition [9]: -3.5% | IC50 [10]: 129 nM | inhibition [11]: -5.9% | inhibition (Mus musculus [12]): Active | inhibition (Mus musculus [13]): Active | Activity (Mus musculus [14]): Active | IC50 [5]: 195 nM | inhibition [15]: -3.4% | inhibition [16]: 5.9% | inhibition in vivo at 15 mg/kg (Mus musculus [17]): 42% | IC50 [18]: 1520 nM | inhibition [19]: 3.5% | Activity (Mus musculus [20]): Active
